ChEMBL document CHEMBL2311424, “Inhibitors of human immunodeficiency virus type 1 (HIV-1) attachment 13. Synthesis and profiling of a novel amminium prodrug of the HIV-1 attachment inhibitor BMS-585248” (J Med Chem, 2013)
One block for each molecule: values may come before it.

Assays:
[1] = Drug excretion in bile duct cannulated Sprague-Dawley rat urine at 1 mg/kg, iv up to 2 hrs; assay type: ADME, organism-based; design: dose 1 mg/kg, route intravenous; details: read-out: Drug excretion
Summary of the method: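 Bile duct/jugular vein cannulated male rats (n = 3) given prodrug 1 mg/kg IV; plasma, bile and urine collected up to 6 h. Biotransformation profiled by UPLC on C18 at 40 °C with gradient elution, positive electrospray full-scan MS and data-dependent MS/MS; relative percentages of prodrug, N-acetyl conjugate and parent reported.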

Rattus norvegicus [2] = test: Cmax in Sprague-Dawley rat assessed as BMS-585248 level at 5 mg/kg, po after 6 hrs; assay type: ADME, organism-based; design: dose 5 mg/kg, route oral; details: in vivo
Rattus norvegicus [3] = test: Cmax in Sprague-Dawley rat assessed as BMS-585248 level at 25 mg/kg, po; assay type: ADME, organism-based; design: dose 25 mg/kg, route oral; details: in vivo
Summary of the method: (§1)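 Oral dose escalation in male rats, groups of three, dosed by gavage from solutions in water with 0.5% methylcellulose: prodrug trifluoroacetate salt at 5, 25 and 200 mg/kg; parent at 15, 75 and 200 mg/kg. Plasma analysed by LC/MS/MS; noncompartmental PK.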

[4] = AUC in Sprague-Dawley rat at 1 mg/kg, iv; assay type: ADME, organism-based; design: dose 1 mg/kg, route intravenous; details: plasma
Summary of the method: (§2)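 Male rats, groups of three; prodrug trifluoroacetate salt given by IV bolus (1 mg/kg) or oral gavage (5 mg/kg) after overnight fast, both from a 1 mg/mL solution in PEG-400/ethanol 90/10 v/v. Plasma sampled up to 24 h, stored at −20 °C, parent and prodrug quantified by LC/MS/MS; noncompartmental analysis.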

[5] = Clearance in Sprague-Dawley rat at 1 mg/kg, iv; assay type: ADME, organism-based; design: dose 1 mg/kg, route intravenous; details: in vivo; summary of the method: as §2
[6] = Cmax in dual cannulated portal vein Sprague-Dawley rat at 5 mg/kg, po; assay type: ADME, organism-based; design: dose 5 mg/kg, route oral
Rattus norvegicus [7] = test: AUClast in Sprague-Dawley rat assessed as BMS-585248 level at 5 mg/kg, po; assay type: ADME, organism-based, Plasma; design: time 0 - last, dose 5 mg/kg, route oral; details: in vivo
Summary of the method: (§3)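 Male rats (n = 3 per group) pretreated 2 days with saline or an antibiotic mix (bacitracin 400 mg/kg BID, neomycin sulfate 400 mg/kg BID, tetracycline 200 mg/kg), then given prodrug 5 mg/kg orally. Plasma to 24 h, stored −20 °C, LC/MS/MS quantitation of prodrug and parent.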

[8] = AUC in dual cannulated portal vein Sprague-Dawley rat at 5 mg/kg, po; assay type: ADME, organism-based; design: dose 5 mg/kg, route oral; details: plasma
[9] = Half life in Sprague-Dawley rat at 1 mg/kg, iv; assay type: ADME, organism-based; design: dose 1 mg/kg, route intravenous; details: in vivo; summary of the method: as §2
Rattus norvegicus [10] = test: Total AUC in Sprague-Dawley rat assessed as BMS-585248 level at 200 mg/kg, po; assay type: ADME, organism-based; design: time AUCmax, dose 200 mg/kg, route oral; details: in vivo; summary of the method: as §1
[11] = Volume of distribution in Sprague-Dawley rat at 1 mg/kg, iv; assay type: ADME, organism-based; design: dose 1 mg/kg, route intravenous; details: in vivo; summary of the method: as §2
Rattus norvegicus [12] = test: Cmax in dual cannulated portal vein Sprague-Dawley rat assessed as BMS-585248 level at 5 mg/kg, po; assay type: ADME, organism-based; design: dose 5 mg/kg, route oral; details: in vivo
Rattus norvegicus [13] = test: Cmax in Sprague-Dawley rat assessed as BMS-585248 level at 5 mg/kg, po; assay type: ADME, organism-based; design: dose 5 mg/kg, route oral; details: in vivo; summary of the method: as §1
Rattus norvegicus [14] = test: Total AUC in Sprague-Dawley rat assessed as BMS-585248 level at 5 mg/kg, po; assay type: ADME, organism-based; design: dose 5 mg/kg, route oral, time AUCmax; details: in vivo; summary of the method: as §1
Rattus norvegicus [15] = test: Prodrug conversion in Sprague-Dawley rat assessed as BMS-585248 level at 1 mg/kg, iv after 5 mins; assay type: ADME, organism-based; design: dose 1 mg/kg, route intravenous; details: in vivo; summary of the method: as §2
Rattus norvegicus [16] = test: AUClast in bacitracin, neomycin sulfate and tetracycline treated Sprague-Dawley rat assessed as BMS-585248 level at 5 mg/kg, po; assay type: ADME, organism-based, Plasma; design: dose 5 mg/kg, route oral, time 0 - last; details: in vivo; summary of the method: as §3
Rattus norvegicus [17] = test: AUC in Sprague-Dawley rat assessed as BMS-585248 level at 1 mg/kg, iv; assay type: ADME, organism-based, Plasma; design: dose 1 mg/kg, route intravenous; details: in vivo; summary of the method: as §2
Rattus norvegicus [18] = test: AUC in dual cannulated portal vein Sprague-Dawley rat assessed as BMS-585248 level at 5 mg/kg, po; assay type: ADME, organism-based, Plasma; design: dose 5 mg/kg, route oral; details: in vivo
Rattus norvegicus [19] = test: Cmax in bacitracin, neomycin sulfate and tetracycline treated Sprague-Dawley rat assessed as BMS-585248 level at 5 mg/kg, po; assay type: ADME, organism-based; design: dose 5 mg/kg, route oral; details: in vivo; summary of the method: as §3
Rattus norvegicus [20] = test: Cmax in Sprague-Dawley rat assessed as BMS-585248 level at 200 mg/kg, po; assay type: ADME, organism-based; design: dose 200 mg/kg, route oral; details: in vivo; summary of the method: as §1
Rattus norvegicus [21] = test: Total AUC in Sprague-Dawley rat assessed as BMS-585248 level at 25 mg/kg, po; assay type: ADME, organism-based; design: time AUCmax, dose 25 mg/kg, route oral; details: in vivo; summary of the method: as §1
Rattus norvegicus [22] = test: AUC in Sprague-Dawley rat assessed as BMS-585248 level at 5 mg/kg, po; assay type: ADME, organism-based, Plasma; design: dose 5 mg/kg, route oral; details: in vivo; summary of the method: as §2
[23] = AUC in Sprague-Dawley rat at 5 mg/kg, po; assay type: ADME, organism-based; design: dose 5 mg/kg, route oral; details: plasma; summary of the method: as §2
[24] = Cmax in Sprague-Dawley rat at 5 mg/kg, po after 6 hrs; assay type: ADME, organism-based; design: dose 5 mg/kg, route oral; details: in vivo
[25] = AUClast in bacitracin, neomycin sulfate and tetracycline treated Sprague-Dawley rat at 5 mg/kg, po; assay type: ADME, organism-based; design: time 0 - last, dose 5 mg/kg, route oral; details: plasma; summary of the method: as §3
[26] = Total AUC in Sprague-Dawley rat at 200 mg/kg, po; assay type: ADME, organism-based; design: time AUCmax, dose 200 mg/kg, route oral; details: in vivo; summary of the method: as §1
[27] = Cmax in Sprague-Dawley rat at 200 mg/kg, po; assay type: ADME, organism-based; design: dose 200 mg/kg, route oral; details: in vivo; summary of the method: as §1
[28] = Cmax in Sprague-Dawley rat at 15 mg/kg, po; details: in vivo
Rattus norvegicus [29] = test: Cmax in bacitracin, neomycin sulfate and tetracycline treated Sprague-Dawley rat at 5 mg/kg, po; assay type: ADME, organism-based; design: dose 5 mg/kg, route oral; details: in vivo; summary of the method: as §3
[30] = Total AUC in Sprague-Dawley rat at 15 mg/kg, po; details: in vivo
[31] = Total AUC in Sprague-Dawley rat at 75 mg/kg, po; assay type: ADME, organism-based; design: time AUCmax, dose 75 mg/kg, route oral; details: in vivo; summary of the method: as §1
[32] = AUClast in Sprague-Dawley rat at 5 mg/kg, po; assay type: ADME, organism-based; design: time 0 - last, dose 5 mg/kg, route oral; details: plasma; summary of the method: as §3
[33] = Cmax in Sprague-Dawley rat at 75 mg/kg, po; assay type: ADME, organism-based; design: dose 75 mg/kg, route oral; details: in vivo; summary of the method: as §1
[34] = tested on: Human immunodeficiency virus 1; test: Antiviral activity against HIV1; assay type: functional, organism-based
[35] = Clearance in beagle dog at 1 mg/kg, iv; assay type: ADME, organism-based, Canis lupus familiaris; design: dose 1 mg/kg, route intravenous; details: in vivo
[36] = Cmax in beagle dog at 5 mg/kg, po; assay type: ADME, organism-based, Canis lupus familiaris; design: dose 5 mg/kg, route oral; details: in vivo
Canis familiaris = test: AUC in beagle dog assessed as BMS-585248 level at 5 mg/kg, po; assay type: ADME, organism-based, Canis lupus familiaris, Plasma; design: dose 5 mg/kg, route oral; details: in vivo
Plasma = test: Prodrug activation in rat plasma assessed as BMS-585248 formation; assay type: cell-free
Summary of the method: (§4)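 Prodrug at 10 μM final incubated 60 min at 37 °C in Tris-HCl buffer pH 7.4, rat blood or rat plasma, aerobic. Aliquots quenched with equal volume ice-cold acetonitrile, centrifuged, supernatant analysed by LC/MS/MS for prodrug and parent.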

[37] = Aqueous solubility of the compound; assay type: physicochemical
[38] = Half life in beagle dog at 1 mg/kg, iv; assay type: ADME, organism-based, Canis lupus familiaris; design: dose 1 mg/kg, route intravenous; details: in vivo
Liver microsomes = test: Prodrug activation in rat liver microsomes assessed as BMS-585248 formation; design: species or system Microsome
Summary of the method: (§5)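 Rat liver cytosol (2 mg/mL) or microsomes (1 mg/mL) incubated with prodrug (10 μM final) and 1 mM NADPH up to 2 h at 37 °C, shaking; anaerobic runs used nitrogen-purged 0.1 M phosphate buffer with 10 mM MgCl2 under humidified nitrogen for 60 min. Acetonitrile quench, LC/MS/MS of prodrug and parent.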

[39] = Prodrug activation in Tris-HCl buffer assessed as BMS-585248 formation at pH 7.4; summary of the method: as §4
[40] = AUC in beagle dog at 5 mg/kg, po; assay type: ADME, organism-based, Canis lupus familiaris; design: dose 5 mg/kg, route oral; details: plasma
[41] = Volume of distribution in beagle dog at 1 mg/kg, iv; assay type: ADME, organism-based, Canis lupus familiaris; design: dose 1 mg/kg, route intravenous; details: in vivo
Liver = test: Prodrug activation in rat liver cytosol assessed as BMS-585248 formation; assay type: tissue-based; summary of the method: as §5
Hepatocyte = test: Prodrug activation in rat hepatocytes assessed as BMS-585248 formation; assay type: cell-based
Summary of the method: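 In-house isolated rat hepatocytes incubated with prodrug (10 μM final) for 2 h at 37 °C in humidified 95/5% air/CO2; aliquots quenched in ice-cold acetonitrile, centrifuged, prodrug and parent quantified by LC/MS/MS.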

[42] = Permeability across human Caco2 cells; assay type: ADME, cell-based; details: Caco-2, read-out: permeability
Blood = test: Prodrug activation in rat blood assessed as BMS-585248 formation; assay type: tissue-based; summary of the method: as §4

dose excreted at 2 h [1]: 16.5%
Compound: CC(=O)N[n+]1ccn(-c2ncc(F)c3c(C(=O)C(=O)N4CCN(C(=O)c5ccccc5)CC4)c[nH]c23)n1

Cmax (Rattus norvegicus [2]): 3120 nM
Cmax (Rattus norvegicus [3]): 12000 nM
AUC [4]: 1.55 µM·h
clearance [5]: 23 mL/min/kg
Cmax [6]: 74 nM
AUClast (Rattus norvegicus [7]): 0.112 µM·h
AUC [8]: 0.035 µM·h
dose excreted at 2 h [1]: 80%
half-life [9]: 18 min
AUC (Rattus norvegicus [10]): 996 µM·h
Vd [11]: 0.29 L/kg
Cmax (Rattus norvegicus [12]): 2140 nM
Cmax (Rattus norvegicus [13]): 1300 nM
AUC (Rattus norvegicus [14]): 8 µM·h
Drug metabolism (Rattus norvegicus [15]): Active
AUClast (Rattus norvegicus [16]): 0.148 µM·h
AUC (Rattus norvegicus [17]): 3.22 µM·h
AUC (Rattus norvegicus [18]): 23.873 µM·h
Cmax (Rattus norvegicus [19]): 79 nM
Cmax (Rattus norvegicus [20]): 77000 nM
AUC (Rattus norvegicus [21]): 72 µM·h
AUC (Rattus norvegicus [22]): 28.098 µM·h
AUC [23]: 0.0208 µM·h
Cmax [24]: 23 nM
Compound: N[n+]1ccn(-c2ncc(F)c3c(C(=O)C(=O)N4CCN(C(=O)c5ccccc5)CC4)c[nH]c23)n1.O=C([O-])C(F)(F)F

AUC(0-t) [25]: 13.8 µM·h
dose excreted at 2 h [1]: 3.5%
AUC [26]: 145 µM·h
Cmax [27]: 11000 nM
Cmax [28]: 6600 nM
Cmax (Rattus norvegicus [29]): 18 nM
AUC [30]: 42 µM·h
AUC [31]: 115 µM·h
AUC(0-t) [32]: 47.5 µM·h
Cmax [33]: 8400 nM
EC50 [34]: 0.06 nM
Compound: O=C(C(=O)N1CCN(C(=O)c2ccccc2)CC1)c1c[nH]c2c(-n3ccnn3)ncc(F)c12

clearance [35]: 13.8 mL/min/kg
Cmax [36]: 139 nM
AUC (Canis familiaris): 8.064 µM·h
Drug metabolism (Plasma): Not Active
solubility [37]: 1760 µg/mL
half-life [38]: 54 min
Drug metabolism (Liver microsomes): Not Active
Drug metabolism [39]: Not Active
AUC [40]: 0.217 µM·h
Vd [41]: 0.3 L/kg
Drug metabolism (Liver): Not Active
Drug metabolism (Hepatocyte): Not Active
Papp [42]: 1.5 ×10⁻⁶ cm/s
Drug metabolism (Blood): Not Active
EC50 [34]: 1.76 nM
Compound: N[n+]1ccn(-c2ncc(F)c3c(C(=O)C(=O)N4CCN(C(=O)c5ccccc5)CC4)c[nH]c23)n1.[Cl-]
